Rows were chosen to be rich in hits. Some 6.4% of all compounds tested hit in one or more screens of this group.
Tb MetRS inh: T. brucei MetRS inhibitors, primary screen, biochemical, luminescence. methionyl-tRNA synthetase (Trypanosoma brucei brucei). purified T. brucei MetRS, ATP depletion, Kinase-Glo luminescence. inhibition, % at 11.9 µM. actives 0.4% (n = 360,000);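 active = inhibition above a per-plate cutoff of the control wells' mean inhibition plus 3 SD, cut at about 5.5% in these data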;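 note: 0% = DMSO wells median and 100% = median of wells with control inhibitor compound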
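System: purified T. brucei MetRS enzyme / Detection: Kinase-Glo luciferase luminescence reporting remaining unconsumed ATP / Medium: HEPES buffer with MgCl2, KCl, DTT, spermine, BSA, pyrophosphatase / Replication: singlicate, one well per compound / Evaluation: percent inhibition relative to median high and low control wells / Schedule: 2 h aminoacylation at 25 °C after 15 min preincubation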
CHOP inh: inhibitors of CHOP promoter induction, primary screen, cell-based, unfolded protein response, luciferase reporter; actives 3.8% (n = 220,000); CHO-K1 CHOP-promoter luciferase, tunicamycin-induced, 15-18 h; inhibition, % at 10 µM; AID 2732, 2010;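 active = compounds that reduced the stress-induced luciferase reporter signal by more than about 70% of percent inhibition, limit read from the data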;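 note: 0% = tunicamycin plus vehicle and 100% = wells without tunicamycin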
NR3A LBD binder: binders of NR3A ligand-binding domain, primary screen, biophysical, differential scanning fluorimetry, uHTS; Glutamate receptor ionotropic, NMDA 3A (GRIN3A) ligand-binding domain; NR3A LBD differential scanning fluorimetry, Tm shift; 0% = protein alone, 100% = glycine-bound protein; Tm shift relative to glycine control, % at 25 µM; actives 2.5% (n = 340,000); AID 1259313, 2017;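 active = melting temperature shift of at least 10% of the positive control shift, at one fixed dose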
EBV gp42 block: Epstein-Barr virus gp42 inhibitors, primary screen, biochemical, uHTS, fluorescence polarization | Fluorescence polarization binding assay, mP read-out | actives 0.42% (n = 220,000) | Glycoprotein 42 (Epstein-Barr virus (strain AG876)), Q1HVG2 | inhibition, % (tested at 21.74 µM); in the data active = inhibition above about 50%
Target sequence (Q1HVG2 whole entry, looked up): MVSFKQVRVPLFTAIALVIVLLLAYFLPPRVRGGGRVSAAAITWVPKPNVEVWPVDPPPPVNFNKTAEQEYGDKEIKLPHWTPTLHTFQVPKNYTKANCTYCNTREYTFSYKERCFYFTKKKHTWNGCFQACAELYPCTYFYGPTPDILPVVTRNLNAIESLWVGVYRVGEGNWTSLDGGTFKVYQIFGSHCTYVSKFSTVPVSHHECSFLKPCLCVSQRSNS
WT yeast gro inh: growth inhibition of WT strain, primary screen, mitochondrial fusion inhibitor project, WT and mutant strains, chemical genetic; inhibition, % at 10 µM; actives 2.1% (n = 190,000); mitochondrial fusion phenotypic screen; in the data active = inhibition above about 58%; tested in S. cerevisiae
MPTP inh: mitochondrial permeability transition pore inhibitors, primary screen, biochemical, isolated mouse mitochondria, absorbance | Ca2+ swelling absorbance, 30 min | AID 602449, 2012 | actives 1.4% (n = 360,000) | inhibition, % at 10 µM;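 active = inhibition of 50% or more, scaled per plate between neutral and stimulator controls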;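 note: 0% = DMSO wells given calcium and 100% = 1 mM EGTA wells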
CHOP inh conf: retest of CHOP induction inhibitors, confirmation, cell-based. CHO-CHOP promoter luciferase reporter, tunicamycin-induced, luminescence. shares compounds with CHOP inh. inhibition, % at 10 µM. actives 45% (n = 2,100);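 active = mean of three repeat readings of reporter signal inhibition above a set limit, cut at about 70% in these data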;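 note: 0% = tunicamycin plus vehicle and 100% = wells lacking tunicamycin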
* = called active by the depositor; / = no result shown.

SMILES | Tb MetRS inh | CHOP inh | NR3A LBD binder | EBV gp42 block | WT yeast gro inh | MPTP inh | CHOP inh conf
CCC(C)(C)c1ccc(Oc2ccc(N)cc2)cc1 | -1 | 108* | -9 | -9 | 89* | 9 | 125*
O=C(C[C@H]1C/C=C\C[C@@H](Cc2ccc(F)cc2)C(=O)O[C@H](c2ccccc2)CNC1=O)N[C@@H](CO)Cc1ccccc1 | 0 | / | -2 | / | / | -2 | /
COc1ccc2[nH]c(=O)c(CN(CCCN3CCOCC3)C(=O)NCc3ccccc3)cc2c1 | 1 | -5 | 1 | -19 | 0 | 0 | /
CC(C)c1ccc(S(=O)(=O)/N=C2\C=C(NS(=O)(=O)c3ccccc3)C(=O)c3ccccc32)cc1 | 0 | / | 1 | / | / | 26 | /
CCOC(=O)C1=C(Cc2ccc(F)cc2)C(=O)c2ccccc2C1=O | 0 | 108* | -8 | 0 | 16 | 14 | 37
COc1ccc2nc(SCC(=O)NC3CCCCC3)[nH]c2c1 | -1 | / | 1 | / | / | 0 | /
Cc1cc(C)cc(NC(=O)Cc2ccc(S(=O)(=O)N3CCCC3)s2)c1 | 0 | / | -3 | / | / | 0 | /
CCOC(=O)c1cnc2c(c(C)nn2C)c1Oc1ccc(OC)cc1 | 0 | 19 | 0 | -13 | / | 4 | /
CCOc1cc(/C=C2\N=C(SC)SC2=O)cc([N+](=O)[O-])c1OC(C)=O | -1 | 44 | 5 | -4 | 14 | 23 | /
COCCn1c(SCC(=O)Nc2ccccc2)nc2c(oc3ccccc32)c1=O | 0 | 4 | 0 | -9 | 3 | 2 | /
CCn1c(=O)c(C(=O)CN2CCCc3ccccc32)c(N)n(Cc2ccccc2)c1=O | 0 | 97* | -3 | 4 | 2 | 2 | 13
COc1ccc(NC(=O)CC2C(=O)N(c3ccc(OC)cc3)C(=S)N2NC(=O)c2cccc(F)c2)cc1 (stereo not given) | 1 | 9 | -1 | -12 | -19 | 2 | /
COc1ccc(/C(=N/O)C(C)(C)NO)cc1 | 0 | 99* | -1 | -14 | -4 | 1 | -4
Cc1csc(N/N=C/c2ccccn2)n1 | -1 | 26 | -1 | -1 | 33 | 1 | /
Cc1ccc(NN2C(=O)C=CC2=O)cc1 | 0 | 10 | -5 | 15 | 13 | 7 | /
O=[N+]([O-])c1cccc(-c2csc(N/N=C/c3cccc(O)c3)n2)c1 | -1 | 106* | 24* | 8 | 84* | 1 | 6
CCOc1ccc(N2C(=O)/C(=C\c3ccc(O)c(OC)c3)S(=O)(=O)C2c2cccc([N+](=O)[O-])c2)cc1 (stereo not given) | 0 | 104* | 10* | -10 | 14 | -4 | 80*
C=CCn1c(SCC(=O)c2ccccc2)nnc1-c1cc2ccccc2o1 | -1 | 35 | -11 | -9 | 8 | -1 | /
O=S(=O)(Nc1c(S(=O)(=O)c2ccccc2)c2nc3ccccc3nc2n1C1CCCCC1)c1ccccc1 | 1 | 106* | -2 | 33 | -2 | 48 | 23
Cc1n[nH]c(C)c1CCc1nc2c3ccccc3nc(SCC(=O)Nc3ccccc3F)n2n1 | -1 | 98* | 2 | -29 | 3 | 2 | -16
CCN1C(=O)[C@H]2[C@H]3CN=C(SCc4ccc(C(=O)OC)cc4)N3[C@@](Cc3ccccc3)(C(=O)OC)[C@H]2C1=O | 0 | / | 0 | / | / | 6 | /
CCOC(=O)c1sc(NC(=S)NC(=O)CC(C)C)cc1C | 0 | 107* | 1 | -8 | 30 | 6 | 20
CC(=O)c1ccc(Sc2nnnn2-c2ccccc2)c([N+](=O)[O-])c1 | 0 | -17 | 0 | -3 | -10 | -3 | /
O=C(Nc1ccc(Oc2cccc(C(F)(F)F)c2)nc1)c1ccccc1 | 0 | 22 | -2 | -12 | / | 28 | /
Cc1cc(C)c(S(=O)(=O)c2ccccc2)c(OC(=O)c2cc(F)c(F)cc2Cl)n1 | -2 | 107* | -19 | 8 | -16 | -1 | 139*
SMILES | Tb MetRS inh | CHOP inh | NR3A LBD binder | EBV gp42 block | WT yeast gro inh | MPTP inh | CHOP inh conf
COc1ccc(-n2c(N)c(C(=O)NCc3ccco3)c3nc4ccccc4nc32)cc1OC | 0 | 104* | 1 | -7 | -8 | 0 | 34
S=c1[nH]nc(C2CCCCC2)n1/N=C/C=C/c1ccccc1 | -1 | 105* | -3 | 0 | -12 | 4 | 106*
O=C(Nc1ccc(-c2nc3ccccc3s2)cc1)C1=COCCO1 | 0 | 104* | 30* | -5 | 7 | 4 | 92*
COc1cc(NS(=O)(=O)c2ccc(NC(=S)NC(=O)c3sc4ccccc4c3Cl)cc2)ncn1 | 0 | 100* | -3 | -16 | -4 | 1 | 41
Cc1nnc(Sc2cc(NCCO)c([N+](=O)[O-])c3nonc23)s1 | 0 | 98* | -2 | -22 | -13 | 11 | -11
CCCc1cc(C(=O)Nc2cc(Br)ccc2O)no1 | -1 | / | -10 | -9 | 14 | 2 | -10
O=C(CCCCCNc1nc(=S)[nH]c2ccccc12)NCCC1=CCCCC1 | 0 | 101* | -2 | -23 | 6 | -1 | 22
Cc1ccc(C2CC2c2n[nH]c(=S)n2-c2ccc(C)cc2)cc1 (stereo not given) | -1 | 100* | -2 | -18 | 31 | 3 | 0
CC(=O)C1=C(c2ccc(Br)cc2)C(=O)c2ccccc2C1=O | 0 | 110* | 2 | 6 | 93* | -20 | 108*
C=C(C)[C@@H]1CC[C@]2(C(=O)O)CC[C@]3(C)[C@H](CC[C@@H]4[C@@]5(C)CC[C@H](O)C(C)(C)[C@@H]5CC[C@]43C)[C@@H]12 | 0 | 103* | 1 | -7 | / | 1 | 66
CCCc1cc(C(=O)Nc2cc(Cl)ccc2O)no1 | 0 | / | -3 | / | / | 2 | /
COC(=O)[C@H]1C[C@@H]1[C@H](NC(=O)OCc1ccccc1)c1ccccc1 | 0 | 15 | 2 | -10 | -12 | -1 | /
Cc1cccc(NC(=O)CCCN2C(=O)C3CC=CCC3C2=O)c1 (stereo not given) | 0 | / | 2 | / | / | 0 | /
O=C(CCl)N(c1ccccc1)c1c[nH]c2ccccc12 | 0 | / | 1 | -2 | -3 | 1 | -29
Cc1noc(C)c1C(=O)Nc1nc(-c2cccs2)cs1 | 0 | / | 1 | / | / | 1 | /
COc1cc(/C=C/C(=O)O)ccc1OCc1ccc([N+](=O)[O-])cc1 | 0 | -1 | -1 | -13 | 30 | 1 | /
O=[N+]([O-])c1c(NCCCO)cc(Sc2nc3ccccc3s2)c2nonc12 | 0 | 109* | -6 | 12 | 53 | 13 | 71*
Nc1c(C(=O)Nc2nc3ccccc3s2)sc2nc(-c3cccs3)ccc12 | 0 | 102* | 28* | 35 | 8 | 22 | 82*

Bioassay records as filed in PubChem.
